From ChEMBL document CHEMBL2146407, “Development of erlotinib derivatives as CIP2A-ablating agents independent of EGFR activity” (Bioorg Med Chem, 2012)
Active and inactive are the calls of the source. The calls are words filed in the database; no cut-off is given here.

Assays:
[1] = target: Protein CIP2A (Homo sapiens) (UniProt Q8TCG1); assay: Inhibition of CIP2A-mediated PP2A-dependent AKT phosphorylation in human SKHEP1 cells at 5 uM after 30 hrs by Western blot analysis; format: cell-based; conditions: SK-HEP1
Summary of the method: (§1)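 SK-Hep-1 cells (3 × 10^5 per 60 mm dish) were exposed to 5 μM for 30 h. Lysates were loaded at 40 μg per lane and immunoblotted for CIP2A, phospho-Akt, PARP and actin.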

SK-HEP1 [2] = assay: Cytotoxicity against human SKHEP1 cells assessed as growth inhibition after 48 hrs by MTT assay; format: functional, cell-based; conditions: SK-HEP1, 48 h
Summary of the method: (§2)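 MTT read-out in SK-Hep-1 cells kept in DMEM with 10% FBS, penicillin/streptomycin and amphotericin B at 37 °C under 5% CO2. Reduced dye solubilized in DMSO and absorbance read at 570 nm. The concentration giving 50% growth inhibition was interpolated from dose–response curves.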

SK-HEP1 [3] = assay: Induction of apoptosis in human SKHEP1 cells assessed as DNA fragmentation at 5 uM after 24 hrs by ELISA; format: functional, cell-based
Summary of the method: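 DNA fragmentation was measured in SK-Hep-1 cells after 24 h of exposure, using a cell death ELISA kit.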

[4] = target: Protein CIP2A (Homo sapiens) (UniProt Q8TCG1); assay: Inhibition of CIP2A in human SKHEP1 cells at 5 uM after 30 hrs by Western blot analysis; format: cell-based; conditions: SK-HEP1; summary of the method: as §1
SK-HEP1 [5] = assay: Induction of apoptosis in human SKHEP1 cells assessed as increase in PARP cleavage at 5 uM after 30 hrs by Western blot analysis; format: functional, cell-based; summary of the method: as §1
[6] = target: T1, Epidermal growth factor receptor (Homo sapiens, UniProt P00533); assay: Inhibition of EGFR phosphorylation in human PC9 cells at 2 uM after 24 hrs by Western blot analysis; format: cell-based; conditions: PC-9
Summary of the method: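 PC9 cells (3 × 10^5 per 60 mm dish), grown in DMEM with 10% FBS at 37 °C and 5% CO2, were treated 24 h at 2 μM. Lysates were loaded at 40 μg per lane and immunoblotted for EGFR phosphorylation.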

SK-HEP1 [7] = assay: Inhibition of CIP2A expression in human SKHEP1 cells at 20 uM after 24 hrs by Western blot analysis; format: functional, cell-based
Summary of the method: (§3)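 SK-Hep-1 cells (3 × 10^5 per 60 mm dish) were treated 24 h, in the primary screen at 20 μM. Lysates were loaded at 40 μg per lane and blotted for CIP2A against actin.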

SK-HEP1 [8] = assay: Induction of apoptosis in human SKHEP1 cells assessed as accumulation at sub-G1 phase at 5 uM after 24 hrs by propidium iodide staining based flow cytometry; format: functional, cell-based
Summary of the method: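 SK-Hep-1 cells were treated 24 h at 5 μM, then trypsinized, pelleted, washed in PBS and stained with propidium iodide. Apoptotic cells were counted by flow cytometry as the sub-G1 fraction. Mean of n = 3 with SD; P <0.05 taken as significant.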

SK-HEP1 [9] = assay: Cytotoxicity against human SKHEP1 cells assessed as cell death after 48 hrs by MTT assay; format: functional, cell-based; conditions: SK-HEP1, 48 h; summary of the method: as §2
SK-HEP1 [10] = assay: Cytotoxicity against human SKHEP1 cells assessed as cell death after 24 hrs by MTT assay
[11] = target: Protein CIP2A (Homo sapiens) (UniProt Q8TCG1); assay: Inhibition of CIP2A-mediated PP2A-dependent AKT phosphorylation in human SKHEP1 cells at 5 uM after 30 hrs by Western blot analysis in presence of okadaic acid; format: cell-based; conditions: SK-HEP1
SK-HEP1 [12] = assay: Inhibition of CIP2A expression in human SKHEP1 cells after 24 hrs by Western blot analysis; format: functional, cell-based; summary of the method: as §3
[13] = target: T1, Epidermal growth factor receptor; assay: Inhibition of EGFR phosphorylation in human PC9 cells after 24 hrs by Western blot analysis; format: cell-based, PC-9

T1 sequence (P00533 whole entry): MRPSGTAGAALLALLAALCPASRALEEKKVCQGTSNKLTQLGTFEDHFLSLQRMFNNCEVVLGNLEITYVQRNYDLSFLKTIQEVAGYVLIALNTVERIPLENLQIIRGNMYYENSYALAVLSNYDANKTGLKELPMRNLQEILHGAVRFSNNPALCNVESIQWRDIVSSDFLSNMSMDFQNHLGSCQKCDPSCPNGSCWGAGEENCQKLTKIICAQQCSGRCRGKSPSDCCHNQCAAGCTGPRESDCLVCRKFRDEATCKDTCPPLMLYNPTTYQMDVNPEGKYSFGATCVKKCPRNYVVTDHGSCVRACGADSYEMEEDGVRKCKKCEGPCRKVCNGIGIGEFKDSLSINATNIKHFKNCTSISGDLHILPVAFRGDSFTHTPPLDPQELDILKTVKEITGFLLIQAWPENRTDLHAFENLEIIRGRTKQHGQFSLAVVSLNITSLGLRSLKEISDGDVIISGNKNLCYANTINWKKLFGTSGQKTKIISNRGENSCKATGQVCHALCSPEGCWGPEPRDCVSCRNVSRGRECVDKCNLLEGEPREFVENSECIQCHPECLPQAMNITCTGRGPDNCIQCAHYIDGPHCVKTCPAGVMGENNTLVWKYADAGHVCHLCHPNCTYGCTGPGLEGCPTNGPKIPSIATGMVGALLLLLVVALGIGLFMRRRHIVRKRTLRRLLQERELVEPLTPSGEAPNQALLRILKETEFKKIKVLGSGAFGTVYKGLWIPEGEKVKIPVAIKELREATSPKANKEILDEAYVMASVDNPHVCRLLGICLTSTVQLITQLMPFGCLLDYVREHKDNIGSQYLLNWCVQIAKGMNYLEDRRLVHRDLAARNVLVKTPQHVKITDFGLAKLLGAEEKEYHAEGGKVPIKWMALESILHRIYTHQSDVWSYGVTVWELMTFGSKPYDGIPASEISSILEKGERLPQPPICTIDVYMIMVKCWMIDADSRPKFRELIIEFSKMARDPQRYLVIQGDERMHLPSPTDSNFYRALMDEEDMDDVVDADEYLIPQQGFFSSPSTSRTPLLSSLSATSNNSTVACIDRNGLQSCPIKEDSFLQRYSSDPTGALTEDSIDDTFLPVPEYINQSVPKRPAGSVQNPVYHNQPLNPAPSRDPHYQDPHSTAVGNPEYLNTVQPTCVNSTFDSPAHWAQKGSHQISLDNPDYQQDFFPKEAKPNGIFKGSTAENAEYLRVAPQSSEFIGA

SMILES | inhibition (SK-HEP1 [7]) | IC50 (SK-HEP1 [9]) [µM] | also measured
C#Cc1cccc(Nc2nc(NCc3ccccc3)nc3cc(OC)c(OC)cc23)c1 | Active |  | inhibition [1]: Active; IC50 (SK-HEP1 [2]): 2.8 µM; Activity (SK-HEP1 [3]): Active; inhibition [4]: Active; Activity (SK-HEP1 [5]): Active; inhibition [6]: inactive; Activity (SK-HEP1 [8]): Active
COc1cc2nc(Cl)nc(Nc3ccc(O)c(C)c3)c2cc1OC |  | > 40 | 
Clc1nccc(NCc2ccccc2)n1 | inactive | > 40 | 
C#Cc1cccc(Nc2nc(Nc3ccc(Cl)c(C(F)(F)F)c3)nc3cc(OC)c(OC)cc23)c1 | Active |  | IC50 (SK-HEP1 [2]): 6.8 µM
Clc1cccc(Nc2ccnc(Cl)n2)c1 | inactive | > 40 | 
COc1cc2nc(Cl)nc(Nc3ccc(Cl)c(C(F)(F)F)c3)c2cc1OC |  | 8.8 | 
COc1cc2nc(Cl)nc(Nc3cc(C)ccc3F)c2cc1OC |  | > 40 | 
C#Cc1cccc(Nc2nc(Nc3cc(C)ccc3F)nc3cc(OC)c(OC)cc23)c1 | Active |  | IC50 (SK-HEP1 [2]): 4.5 µM
C#Cc1cccc(Nc2nc(Nc3ccc(Oc4ccccc4)cc3)nc3cc(OC)c(OC)cc23)c1 | Active |  | inhibition [1]: Active; IC50 (SK-HEP1 [2]): 2.8 µM; Activity (SK-HEP1 [10]): Dose-dependent effect; Activity (SK-HEP1 [3]): Active; inhibition [4]: Active; Activity (SK-HEP1 [5]): Active; inhibition [11]: inactive; inhibition [6]: inactive; Activity (SK-HEP1 [8]): Active; inhibition (SK-HEP1 [12]): Dose-dependent effect
FC(F)(F)c1cc(Nc2ccnc(Nc3ccc(Cl)c(C(F)(F)F)c3)n2)ccc1Cl | Active | 13.8 | 
C#Cc1cccc(Nc2nc(Nc3cccc(Cl)c3)nc3cc(OC)c(OC)cc23)c1 | Active |  | IC50 (SK-HEP1 [2]): 7.1 µM
C#Cc1cccc(Nc2nc(Nc3ccc(Oc4ccc(C#N)cc4)cc3)nc3cc(OC)c(OC)cc23)c1 | Active |  | IC50 (SK-HEP1 [2]): 14.5 µM
COc1cc2nc(Cl)nc(Nc3cccc(Cl)c3)c2cc1OC |  | 16.5 | 
FC(F)(F)c1cc(Nc2ccnc(Cl)n2)ccc1Cl | inactive | > 40 | 
COc1cc2nc(Cl)nc(NCc3ccccc3)c2cc1OC |  | 19.8 | 
COc1cc2nc(Cl)nc(Nc3ccc(Oc4ccccc4)cc3)c2cc1OC |  | 15.3 | 
COc1cc2nc(Cl)nc(Nc3cccc(Oc4ccc(C#N)cc4)c3)c2cc1OC |  | > 40 | 
COc1cc2nc(Cl)nc(Nc3cccc(O)c3)c2cc1OC |  | > 40 | inhibition [1]: inactive; inhibition [4]: inactive; Activity (SK-HEP1 [5]): inactive
C#Cc1cccc(Nc2nc(Cl)nc3cc(OC)c(OC)cc23)c1 |  |  | IC50 [13]: > 8 µM
C#Cc1cccc(Nc2ccnc(Cl)n2)c1 | inactive | > 40 | 
C#Cc1cccc(N(C)c2nc(Cl)nc3cc(OC)c(OC)cc23)c1 |  | 12.3 | 
Clc1nccc(Nc2ccc(Oc3ccccc3)cc2)n1 | inactive | > 40 | 
C#Cc1cccc(Nc2nc(Nc3cccc(Oc4ccc(C#N)cc4)c3)nc3cc(OC)c(OC)cc23)c1 | Active |  | IC50 (SK-HEP1 [2]): 3.9 µM
C#Cc1cccc(Nc2ccnc(Nc3cccc(C#C)c3)n2)c1 | Active | 3.7 | 
